Assay results published in ChEMBL document CHEMBL1926611, “Synthesis and biological evaluation of 4-[3-chloro-4-(3-fluorobenzyloxy)anilino]-6-(3-substituted-phenoxy)pyrimidines as dual EGFR/ErbB-2 kinase inhibitors” (Bioorg Med Chem, 2012).

Tests used:
SK-OV-3 = assay: Cytotoxicity against human SKOV3 cells overexpressing ErbB2 after 72 hrs by MTT assay; conditions: SK-OV-3, 72 h
[1] = target: Epidermal growth factor receptor (Homo sapiens, UniProt P00533); assay: Inhibition of human EGFR preincubated 2 hrs prior addition of ATP by HTRF assay
[2] = target: Receptor tyrosine-protein kinase erbB-2 (Homo sapiens, UniProt P04626); assay: Inhibition of human ErbB2 preincubated for 2 hrs prior addition of ATP by HTRF assay
Outline: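 Wild-type ErbB-2(676–1255) was used in an HTRF KinEASE-TK format. Kinase, substrate peptide and inhibitor were combined, and ATP started the reaction. Detection used Eu-cryptate anti-phosphotyrosine antibody plus XL665-streptavidin, with time-resolved FRET read after 320 excitation. The emission ratio across ten concentrations (0.01–10,000 nM, including no inhibitor) gave IC50, with duplicate reactions and ≥2 independent determinations.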

A-431 = assay: Cytotoxicity against human A431 cells overexpressing EGFR after 72 hrs by MTT assay; conditions: A-431, 72 h

Sequence of Receptor tyrosine-protein kinase erbB-2 (P04626 whole entry): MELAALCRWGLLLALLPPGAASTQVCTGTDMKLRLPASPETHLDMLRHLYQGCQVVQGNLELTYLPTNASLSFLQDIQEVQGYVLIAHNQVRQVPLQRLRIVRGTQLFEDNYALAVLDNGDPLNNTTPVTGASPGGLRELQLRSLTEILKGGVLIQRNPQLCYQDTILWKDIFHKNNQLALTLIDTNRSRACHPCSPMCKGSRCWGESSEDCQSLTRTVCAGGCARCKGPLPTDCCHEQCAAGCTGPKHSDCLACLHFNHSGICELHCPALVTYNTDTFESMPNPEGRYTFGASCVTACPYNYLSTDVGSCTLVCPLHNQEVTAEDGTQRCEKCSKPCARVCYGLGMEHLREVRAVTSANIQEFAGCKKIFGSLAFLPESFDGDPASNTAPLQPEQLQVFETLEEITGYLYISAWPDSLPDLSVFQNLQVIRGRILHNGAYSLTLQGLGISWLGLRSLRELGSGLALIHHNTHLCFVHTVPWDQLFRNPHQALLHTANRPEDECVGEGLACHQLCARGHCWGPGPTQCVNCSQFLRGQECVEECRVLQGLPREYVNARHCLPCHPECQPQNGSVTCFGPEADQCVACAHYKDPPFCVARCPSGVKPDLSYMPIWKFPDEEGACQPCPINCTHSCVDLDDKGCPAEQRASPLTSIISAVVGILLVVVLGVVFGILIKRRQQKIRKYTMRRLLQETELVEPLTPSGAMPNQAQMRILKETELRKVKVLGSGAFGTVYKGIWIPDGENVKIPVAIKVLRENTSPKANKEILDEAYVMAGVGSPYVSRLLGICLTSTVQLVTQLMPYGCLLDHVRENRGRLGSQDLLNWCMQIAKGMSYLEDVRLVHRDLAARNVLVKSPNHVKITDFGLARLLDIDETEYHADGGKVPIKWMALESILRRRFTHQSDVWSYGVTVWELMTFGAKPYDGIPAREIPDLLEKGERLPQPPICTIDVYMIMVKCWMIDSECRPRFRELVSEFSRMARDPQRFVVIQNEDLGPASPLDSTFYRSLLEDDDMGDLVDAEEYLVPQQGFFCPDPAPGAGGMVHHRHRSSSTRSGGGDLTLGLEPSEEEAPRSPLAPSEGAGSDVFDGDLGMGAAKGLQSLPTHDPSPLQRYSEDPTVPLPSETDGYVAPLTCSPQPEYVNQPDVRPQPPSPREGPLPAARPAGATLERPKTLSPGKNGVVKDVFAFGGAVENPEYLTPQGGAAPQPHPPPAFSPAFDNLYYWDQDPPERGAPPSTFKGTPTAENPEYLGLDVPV
Sequence of Epidermal growth factor receptor (P00533 whole entry): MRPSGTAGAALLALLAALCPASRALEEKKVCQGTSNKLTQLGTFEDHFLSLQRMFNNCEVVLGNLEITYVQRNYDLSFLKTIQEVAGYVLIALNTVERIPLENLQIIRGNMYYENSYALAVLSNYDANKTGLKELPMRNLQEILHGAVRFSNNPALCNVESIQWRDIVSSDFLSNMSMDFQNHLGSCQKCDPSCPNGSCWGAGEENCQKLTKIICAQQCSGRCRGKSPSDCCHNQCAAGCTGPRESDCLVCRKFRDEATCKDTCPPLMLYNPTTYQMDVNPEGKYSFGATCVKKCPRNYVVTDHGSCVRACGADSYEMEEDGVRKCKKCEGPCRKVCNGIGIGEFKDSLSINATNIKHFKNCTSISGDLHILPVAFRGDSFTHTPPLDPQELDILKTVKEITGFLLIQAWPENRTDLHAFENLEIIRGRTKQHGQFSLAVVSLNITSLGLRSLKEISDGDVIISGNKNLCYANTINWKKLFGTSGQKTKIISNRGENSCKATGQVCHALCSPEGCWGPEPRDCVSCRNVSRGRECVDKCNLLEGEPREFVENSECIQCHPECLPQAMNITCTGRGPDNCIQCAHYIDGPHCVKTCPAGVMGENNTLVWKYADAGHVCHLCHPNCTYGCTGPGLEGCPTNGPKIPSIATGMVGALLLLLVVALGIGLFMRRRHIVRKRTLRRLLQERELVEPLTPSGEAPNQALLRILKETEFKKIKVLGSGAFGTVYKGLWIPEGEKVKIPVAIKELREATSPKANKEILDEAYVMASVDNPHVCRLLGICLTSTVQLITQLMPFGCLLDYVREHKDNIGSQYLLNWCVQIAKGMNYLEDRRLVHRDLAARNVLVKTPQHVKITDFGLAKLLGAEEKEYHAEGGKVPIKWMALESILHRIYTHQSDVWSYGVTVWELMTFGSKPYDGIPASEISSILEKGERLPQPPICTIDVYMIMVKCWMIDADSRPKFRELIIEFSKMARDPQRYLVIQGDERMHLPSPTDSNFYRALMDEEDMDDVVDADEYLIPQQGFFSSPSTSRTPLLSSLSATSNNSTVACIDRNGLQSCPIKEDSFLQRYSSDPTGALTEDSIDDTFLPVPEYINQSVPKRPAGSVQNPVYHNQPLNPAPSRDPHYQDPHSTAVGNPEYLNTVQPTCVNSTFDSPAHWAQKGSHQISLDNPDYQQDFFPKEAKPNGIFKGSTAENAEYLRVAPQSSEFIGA

In the case of `O=[N+]([O-])c1cccc(Oc2cc(Nc3ccc(OCc4cccc(F)c4)c(Cl)c3)ncn2)c1`, the IC50 (SK-OV-3) is reported as > 30 µM, the IC50 [1] is reported as 1.2 µM and the IC50 [2] is reported as 2.42 µM. For the same compound, the IC50 (A-431) was 10.4 µM.
Compound `Nc1cccc(Oc2cc(Nc3ccc(OCc4cccc(F)c4)c(Cl)c3)ncn2)c1` has an IC50 (SK-OV-3) of 12.2 µM, an IC50 [1] of 0.473 µM and an IC50 [2] of 0.559 µM. For the same compound, the IC50 (A-431) was 8.92 µM.
`CC(=O)Nc1cccc(Oc2cc(Nc3ccc(OCc4cccc(F)c4)c(Cl)c3)ncn2)c1` gave an IC50 (SK-OV-3) of 3.95 µM, an IC50 [1] of 0.108 µM and an IC50 [2] of 0.135 µM. For the same compound, the IC50 (A-431) was 12 µM.
Compound `C=CC(=O)Nc1cccc(Oc2cc(Nc3ccc(OCc4cccc(F)c4)c(Cl)c3)ncn2)c1` has an IC50 (SK-OV-3) of 0.89 µM, an IC50 [1] of 0.037 µM and an IC50 [2] of 0.029 µM. The IC50 (A-431) was 3.25 µM.
Compound `CCOC(=O)/C=C/C(=O)Nc1cccc(Oc2cc(Nc3ccc(OCc4cccc(F)c4)c(Cl)c3)ncn2)c1` has an IC50 (SK-OV-3) of 1.29 µM, an IC50 [1] of 0.129 µM and an IC50 [2] of 0.196 µM. For the same compound, the IC50 (A-431) was 7 µM.
Compound `CCOC(=O)CNc1cccc(Oc2cc(Nc3ccc(OCc4cccc(F)c4)c(Cl)c3)ncn2)c1` has an IC50 (SK-OV-3) of 9.18 µM and an IC50 [2] of 0.219 µM.
Compound `N#CCC(=O)Nc1cccc(Oc2cc(Nc3ccc(OCc4cccc(F)c4)c(Cl)c3)ncn2)c1` has an IC50 (SK-OV-3) of 8.42 µM, an IC50 [1] of 0.048 µM and an IC50 [2] of 0.038 µM. The IC50 (A-431) was 5.17 µM.
With `O=C(Nc1cccc(Oc2cc(Nc3ccc(OCc4cccc(F)c4)c(Cl)c3)ncn2)c1)c1ccc([N+](=O)[O-])cc1` the IC50 (SK-OV-3) was 10.2 µM, the IC50 [1] was > 10 µM and the IC50 [2] was > 10 µM. It also gave an IC50 (A-431) of 6.72 µM.
In the case of `Nc1cc(Nc2cccc(Oc3cc(Nc4ccc(OCc5cccc(F)c5)c(Cl)c4)ncn3)c2)ncn1`, the IC50 (SK-OV-3) is reported as 0.71 µM, the IC50 [1] is reported as 0.061 µM and the IC50 [2] is reported as 0.042 µM. The IC50 (A-431) was 4.24 µM.
With `Fc1cccc(COc2ccc(Nc3cc(Oc4cccc(NCc5ccccc5)c4)ncn3)cc2Cl)c1` the IC50 (SK-OV-3) was 17.9 µM, the IC50 [1] was > 10 µM and the IC50 [2] was > 10 µM. The IC50 (A-431) was 3.11 µM.
For `O=C(/C=C/c1ccccc1)Nc1cccc(Oc2cc(Nc3ccc(OCc4cccc(F)c4)c(Cl)c3)ncn2)c1`, the IC50 (SK-OV-3) was 20.7 µM, the IC50 [1] was 1.67 µM and the IC50 [2] was 3.74 µM. For the same compound, the IC50 (A-431) was 11.2 µM.
`O=C(COc1ccccc1)Nc1cccc(Oc2cc(Nc3ccc(OCc4cccc(F)c4)c(Cl)c3)ncn2)c1` was tested, and the IC50 (SK-OV-3) was 9.1 µM, the IC50 [1] was 0.065 µM and the IC50 [2] was 0.079 µM. The IC50 (A-431) was 14.9 µM.
`O=C(Cc1cc(F)c(F)cc1F)Nc1cccc(Oc2cc(Nc3ccc(OCc4cccc(F)c4)c(Cl)c3)ncn2)c1` was tested, and the IC50 (SK-OV-3) was 26.1 µM, the IC50 [1] was 0.627 µM and the IC50 [2] was 0.834 µM. It also gave an IC50 (A-431) of 9.29 µM.
`O=C(/C=C/c1ccc(F)cc1)Nc1cccc(Oc2cc(Nc3ccc(OCc4cccc(F)c4)c(Cl)c3)ncn2)c1` was tested, and the IC50 (SK-OV-3) was > 30 µM, the IC50 [1] was 0.821 µM and the IC50 [2] was 1.29 µM. For the same compound, the IC50 (A-431) was 18.1 µM.
In the case of `COc1ccc(/C=C/C(=O)Nc2cccc(Oc3cc(Nc4ccc(OCc5cccc(F)c5)c(Cl)c4)ncn3)c2)cc1OC`, the IC50 (SK-OV-3) is reported as > 30 µM, the IC50 [1] is reported as 0.523 µM and the IC50 [2] is reported as 1.23 µM. The IC50 (A-431) was > 20 µM.
In the case of `O=C(COc1cc(F)c(F)c(F)c1)Nc1cccc(Oc2cc(Nc3ccc(OCc4cccc(F)c4)c(Cl)c3)ncn2)c1`, the IC50 (SK-OV-3) is reported as > 30 µM, the IC50 [1] is reported as 0.721 µM and the IC50 [2] is reported as 2.14 µM. The IC50 (A-431) was 13.2 µM.
`COc1ccc(OCC(=O)Nc2cccc(Oc3cc(Nc4ccc(OCc5cccc(F)c5)c(Cl)c4)ncn3)c2)cc1OC` was tested, and the IC50 [1] was > 10 µM, the IC50 [2] was > 10 µM and the IC50 (A-431) was 6.42 µM.
Compound `CS(=O)(=O)CCNCc1ccc(-c2ccc3ncnc(Nc4ccc(OCc5cccc(F)c5)c(Cl)c4)c3c2)o1` [LAPATINIB] has an IC50 (SK-OV-3) of 2.99 µM.
